This is an account of results in ChEMBL document CHEMBL1133594, “Structure-function studies on the new growth hormone-releasing peptide, ghrelin: minimal sequence of ghrelin necessary for activation of growth hormone secretagogue receptor 1a” (J Med Chem, 2000).

Residues, ends and D or L forms follow the SMILES beside them. *: point of attachment. Octanoyl = CCCCCCCC(=O)* Bounds are passed on as bounds.

The target of assay [1] is Growth hormone secretagogue receptor type 1 (Homo sapiens, UniProt Q92847). The assay is described as follows: Binding affinity to cloned human growth hormone secretagogue receptor type 1 in a competitive binding assay with [35S]MK-0677 as a radiolabeled ligand. The gist of the method: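 Competition filter binding on crude membranes from HEK293-aequorin stable cells expressing hGHSR1a, 4 µg membrane protein/well. Bound membranes were filtered on 0.5% polyethylenimine-prewet GF/C filters, washed 8 times and counted by scintillation.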

Assay [2] deals with HEK293. The assay can be described thus: Effective dose measuring intracellular calcium elevation in HEK293 cells. Format: functional, cell-based. As to conditions: Homo sapiens. In short, it runs like this:
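Apo-aequorin was charged 1 h with 10 µM coelenterazine and 300 µM reduced glutathione in ECB buffer, pH 7.4. 5 × 10^4 cells were injected onto peptide and light integrated over 30 s, then Triton X-100 lysis (0.1% final) read over 10 s. Fractional response = challenge/total luminescence.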

The test system of assay [3] is HEK293. The assay is described as follows: Percent activation at 10 uM relative to ghrelin to measure intracellular calcium elevation in HEK293 cells. Type of assay: functional, Homo sapiens. For orientation: Calcium flux is commonly read through the fluorescence of an indicator in the cells.

Growth hormone secretagogue receptor type 1, sequence (Q92847 whole entry): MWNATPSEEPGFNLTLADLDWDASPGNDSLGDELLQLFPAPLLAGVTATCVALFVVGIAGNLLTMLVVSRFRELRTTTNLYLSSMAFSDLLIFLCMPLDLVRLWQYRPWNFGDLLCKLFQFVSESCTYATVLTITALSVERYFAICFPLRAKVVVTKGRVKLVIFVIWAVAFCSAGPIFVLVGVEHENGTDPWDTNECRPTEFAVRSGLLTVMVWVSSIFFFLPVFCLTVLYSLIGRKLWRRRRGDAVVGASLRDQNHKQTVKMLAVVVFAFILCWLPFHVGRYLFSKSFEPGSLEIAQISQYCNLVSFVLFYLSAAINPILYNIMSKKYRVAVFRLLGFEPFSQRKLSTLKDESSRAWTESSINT

As usually defined, the IC50 is the concentration needed to halve the response being measured. A lower IC50 goes with greater potency. The EC50 is the concentration needed to bring the measured effect to its halfway point. `CCCCCCCC(=O)OC[C@H](NC(=O)[C@H](CO)NC(=O)CN)C(=O)N[C@@H](Cc1ccccc1)C(=O)N[C@@H](CC(C)C)C(=O)N[C@@H](CO)C(=O)N1CCC[C@H]1C(=O)N[C@@H](CCC(=O)O)C(=O)N[C@@H](Cc1c[nH]cn1)C(=O)N[C@@H](CCC(N)=O)C(=O)N[C@@H](CCCN=C(N)N)C(=O)N[C@H](C(=O)N[C@@H](CCC(N)=O)C(=O)N[C@@H](CCC(N)=O)C(=O)O)C(C)C` [listing 1 of 2 here] yielded an IC50 in assay [1] of 9.6 nM. Besides, the EC50 in assay [2] turned out to be 17 nM.

As for `CCCCCCCC(=O)OC[C@H](NC(=O)[C@H](CO)NC(=O)CN)C(=O)N[C@@H](Cc1ccccc1)C(=O)N[C@@H](CC(C)C)C(=O)N[C@@H](CO)C(=O)N1CCC[C@H]1C(=O)N[C@@H](CCC(=O)O)C(=O)N[C@@H](Cc1c[nH]cn1)C(=O)N[C@@H](CCC(N)=O)C(=O)N[C@@H](CCCN=C(N)N)C(=O)N[C@H](C(=O)N[C@@H](CCC(N)=O)C(=O)N[C@@H](CCC(N)=O)C(=O)O)C(C)C` [listing 2 of 2 here], in assay [3], the Activation was determined as 97%.

For `CCCCCCCC(=O)NC[C@H](NC(=O)[C@H](CO)NC(=O)CN)C(=O)N[C@@H](Cc1ccccc1)C(=O)N[C@@H](CC(C)C)C(=O)N[C@@H](CO)C(=O)N1CCC[C@H]1C(=O)N[C@@H](CCC(=O)O)C(=O)N[C@@H](Cc1c[nH]cn1)C(=O)N[C@@H](CCC(N)=O)C(=O)N[C@@H](CCCNC(=N)N)C(=O)N[C@H](C(=O)N[C@@H](CCC(N)=O)C(=O)N[C@@H](CCC(N)=O)C(=O)O)C(C)C` [listing 1 of 2 here], the IC50 in assay [1] was determined as 8 nM. In addition, the EC50 in assay [2] amounted to 38 nM.

Take `CCCCCCCC(=O)NC[C@H](NC(=O)[C@H](CO)NC(=O)CN)C(=O)N[C@@H](Cc1ccccc1)C(=O)N[C@@H](CC(C)C)C(=O)N[C@@H](CO)C(=O)N1CCC[C@H]1C(=O)N[C@@H](CCC(=O)O)C(=O)N[C@@H](Cc1c[nH]cn1)C(=O)N[C@@H](CCC(N)=O)C(=O)N[C@@H](CCCNC(=N)N)C(=O)N[C@H](C(=O)N[C@@H](CCC(N)=O)C(=O)N[C@@H](CCC(N)=O)C(=O)O)C(C)C` [listing 2 of 2 here]: in assay [3], the Activation was determined as 102%.

As to `CCCCCCCC(=O)OC[C@H](NC(=O)[C@H](CO)NC(=O)CN)C(=O)N[C@@H](Cc1ccccc1)C(=O)N[C@@H](CC(C)C)C(=O)N[C@@H](CO)C(=O)N1CCC[C@H]1C(=O)N[C@@H](CCC(=O)O)C(=O)N[C@@H](Cc1cnc[nH]1)C(=O)N[C@@H](CCC(N)=O)C(=O)N[C@@H](CCCNC(=N)N)C(=O)N[C@H](C(=O)N[C@@H](CCC(N)=O)C(=O)N[C@@H](CCC(N)=O)C(=O)N[C@@H](CCCNC(=N)N)C(=O)N[C@@H](CCCCN)C(=O)N[C@@H](CCC(=O)O)C(=O)N[C@@H](CO)C(=O)N[C@@H](CCCCN)C(=O)N[C@@H](CCCCN)C(=O)N1CCC[C@H]1C(=O)N1CCC[C@H]1C(=O)N[C@@H](C)C(=O)N[C@@H](CCCCN)C(=O)N[C@@H](CC(C)C)C(=O)N[C@@H](CCC(N)=O)C(=O)N1CCC[C@H]1C(=O)N[C@@H](CCCNC(=N)N)C(=O)O)C(C)C`, the Activation in assay [3] was determined as 100%.

For `CC(C)C[C@H](NC(=O)[C@H](CCCCN)NC(=O)[C@H](C)NC(=O)[C@@H]1CCCN1C(=O)[C@@H]1CCCN1C(=O)[C@H](CCCCN)NC(=O)[C@H](CCCCN)NC(=O)[C@H](CO)NC(=O)[C@H](CCC(=O)O)NC(=O)[C@H](CCCCN)NC(=O)[C@H](CCCNC(=N)N)NC(=O)[C@H](CCC(N)=O)NC(=O)[C@H](CCC(N)=O)NC(=O)[C@@H](NC(=O)[C@H](CCCNC(=N)N)NC(=O)[C@H](CCC(N)=O)NC(=O)[C@H](Cc1cnc[nH]1)NC(=O)[C@H](CCC(=O)O)NC(=O)[C@@H]1CCCN1C(=O)[C@H](CO)NC(=O)[C@H](CC(C)C)NC(=O)[C@H](Cc1ccccc1)NC(=O)[C@H](CO)NC(=O)[C@H](CO)NC(=O)CN)C(C)C)C(=O)N[C@@H](CCC(N)=O)C(=O)N1CCC[C@H]1C(=O)N[C@@H](CCCNC(=N)N)C(=O)O`, the Activation in assay [3] came to 41%. Further, the EC50 in assay [2] was above 10000 nM.

In the case of `CCCCCCCC(=O)NC[C@H](NC(=O)[C@H](CO)NC(=O)CN)C(=O)N[C@@H](Cc1ccccc1)C(=O)N[C@@H](CC(C)C)C(=O)N[C@@H](CO)C(=O)N1CCC[C@H]1C(=O)N[C@@H](CCC(=O)O)C(=O)N[C@@H](Cc1cnc[nH]1)C(=O)N[C@@H](CCC(N)=O)C(=O)N[C@@H](CCCNC(=N)N)C(=O)N[C@H](C(=O)N[C@@H](CCC(N)=O)C(=O)N[C@@H](CCC(N)=O)C(=O)N[C@@H](CCCNC(=N)N)C(=O)N[C@@H](CCCCN)C(=O)N[C@@H](CCC(=O)O)C(=O)N[C@@H](CO)C(=O)N[C@@H](CCCCN)C(=O)N[C@@H](CCCCN)C(=O)N1CCC[C@H]1C(=O)N1CCC[C@H]1C(=O)N[C@@H](C)C(=O)N[C@@H](CCCCN)C(=O)N[C@@H](CC(C)C)C(=O)N[C@@H](CCC(N)=O)C(=O)N1CCC[C@H]1C(=O)N[C@@H](CCCNC(=N)N)C(=O)O)C(C)C`, in assay [3], the Activation is listed as 105%. In assay [1], the IC50 worked out at 0.42 nM. Moreover, the EC50 in assay [2] stood at 31 nM.

With `CC(C)C[C@H](NC(=O)[C@H](CCCCN)NC(=O)[C@H](C)NC(=O)[C@@H]1CCCN1C(=O)[C@@H]1CCCN1C(=O)[C@H](CCCCN)NC(=O)[C@H](CCCCN)NC(=O)[C@H](CO)NC(=O)[C@H](CCC(=O)O)NC(=O)[C@H](CCCCN)NC(=O)[C@H](CCCNC(=N)N)NC(=O)[C@H](CCC(N)=O)NC(=O)[C@H](CCC(N)=O)NC(=O)[C@@H](NC(=O)[C@H](CCCNC(=N)N)NC(=O)[C@H](CCC(N)=O)NC(=O)[C@H](Cc1cnc[nH]1)NC(=O)[C@H](CCC(=O)O)NC(=O)[C@@H]1CCCN1C(=O)[C@H](CO)NC(=O)[C@H](CC(C)C)NC(=O)[C@H](Cc1ccccc1)NC(=O)[C@H](COC(=O)CC12CC3CC(CC(C3)C1)C2)NC(=O)[C@H](CO)NC(=O)CN)C(C)C)C(=O)N[C@@H](CCC(N)=O)C(=O)N1CCC[C@H]1C(=O)N[C@@H](CCCNC(=N)N)C(=O)O`, the Activation in assay [3] is 95%.

On to `CCCCCCCC(=O)OC[C@H](NC(=O)[C@H](CO)NC(C)=O)C(=O)N[C@@H](Cc1ccccc1)C(=O)N[C@@H](CC(C)C)C(N)=O` (Ac-SS(Octanoyl)FL-NH2), for which the Activation in assay [3] was 30%. This compound gave an IC50 in assay [1] above 2000 nM. For the same compound, in assay [2], the concentration for a half-maximal effect (EC50) was 1150 nM.

`CCCCCCCC(=O)OC[C@H](NC(C)=O)C(=O)N[C@@H](Cc1ccccc1)C(=O)N[C@@H](CC(C)C)C(N)=O` (Ac-Ser(Octanoyl)-Phe-Leu-NH2): in assay [3], the Activation stood at 29%. The compound also showed an IC50 in assay [1] above 10000 nM. The EC50 in assay [2] is 2500 nM.

As to `CCCCCCCC(=O)OC[C@H](NC(=O)[C@H](CO)NC(C)=O)C(=O)N[C@@H](Cc1ccccc1)C(N)=O` (Ac-Ser-Ser(Octanoyl)-Phe-NH2), the Activation in assay [3] is given as 28%. For the same compound, the IC50 in assay [1] was above 10000 nM. For the same compound, the EC50 in assay [2] is above 10000 nM.

For the compound `CCCCCCCC(=O)OC[C@H](NC(=O)[C@H](CO)NC(=O)CN)C(=O)N[C@@H](Cc1ccccc1)C(N)=O` (H-GSS(Octanoyl)F-NH2), the Activation in assay [3] came out at 91%. In assay [2], the EC50 came to 72 nM.

On to `CCCCCCCC(=O)OC[C@H](NC(=O)[C@H](CO)NC(=O)CN)C(=O)N[C@@H](Cc1ccccc1)C(=O)N[C@@H](CC(C)C)C(N)=O` (H-GSS(Octanoyl)FL-NH2), for which, in assay [3], the Activation is 11.5%. The EC50 in assay [2] came out at 11.5 nM.

The compound `CCCCCCCC(=O)OC[C@H](NC(=O)[C@H](CO)NC(=O)CN)C(=O)N[C@@H](Cc1ccccc1)C(=O)N[C@@H](CC(C)C)C(=O)N[C@@H](CO)C(=O)N1CCC[C@H]1C(=O)N[C@@H](CCC(=O)O)C(=O)N[C@@H](Cc1c[nH]cn1)C(=O)N[C@@H](CCC(N)=O)C(=O)N[C@@H](CCCNC(=N)N)C(=O)N[C@H](C(=O)N[C@@H](CCC(N)=O)C(=O)N[C@@H](CCC(N)=O)C(=O)N[C@@H](CCCNC(=N)N)C(=O)N[C@@H](CCCCN)C(=O)N[C@@H](CCC(=O)O)C(=O)N[C@@H](CO)C(N)=O)C(C)C` (H-GSS(Octanoyl)FLSPEHQRVQQRKES-NH2) [listing 1 of 2 here] came in with an IC50 in assay [1] of 0.77 nM. In addition, the EC50 in assay [2] was determined as 22 nM.

Consider `CCCCCCCC(=O)OC[C@H](NC(=O)[C@H](CO)NC(=O)CN)C(=O)N[C@@H](Cc1ccccc1)C(=O)N[C@@H](CC(C)C)C(=O)N[C@@H](CO)C(=O)N1CCC[C@H]1C(=O)N[C@@H](CCC(=O)O)C(=O)N[C@@H](Cc1c[nH]cn1)C(=O)N[C@@H](CCC(N)=O)C(=O)N[C@@H](CCCNC(=N)N)C(=O)N[C@H](C(=O)N[C@@H](CCC(N)=O)C(=O)N[C@@H](CCC(N)=O)C(=O)N[C@@H](CCCNC(=N)N)C(=O)N[C@@H](CCCCN)C(=O)N[C@@H](CCC(=O)O)C(=O)N[C@@H](CO)C(N)=O)C(C)C` (H-GSS(Octanoyl)FLSPEHQRVQQRKES-NH2) [listing 2 of 2 here], for which, in assay [3], the Activation was 92%.

On to `CCCCCCCC(=O)OC[C@H](NC(=O)[C@H](CO)NC(=O)CN)C(=O)N[C@@H](Cc1ccccc1)C(=O)N[C@@H](CC(C)C)C(=O)N[C@@H](CO)C(=O)N1CCC[C@H]1C(=O)N[C@@H](CCC(=O)O)C(=O)N[C@@H](Cc1c[nH]cn1)C(=O)N[C@@H](CCC(N)=O)C(=O)N[C@@H](CCCN=C(N)N)C(=O)N[C@H](C(=O)N[C@@H](CCC(N)=O)C(=O)N[C@@H](CCC(N)=O)C(=O)N[C@@H](CCCN=C(N)N)C(=O)N[C@@H](CCCCN)C(=O)N[C@@H](CCC(=O)O)C(=O)N[C@@H](CO)C(=O)N[C@@H](CCCCN)C(=O)N[C@@H](CCCCN)C(=O)N1CCC[C@H]1C(=O)N1CCC[C@H]1C(=O)N[C@@H](C)C(N)=O)C(C)C` (H-GSS(Octanoyl)FLSPEHQRVQQRKESKKPPA-NH2), for which, in assay [3], the Activation is 100%. Also, the EC50 in assay [2] came to 15 nM.

Regarding `CCCCCCCC(=O)OC[C@H](NC(=O)[C@H](CO)NC(=O)CN)C(N)=O` (H-Gly-Ser-Ser(Octanoyl)-NH2), the Activation in assay [3] turned out to be 28%. For the same compound, the IC50 in assay [1] is above 10000 nM. Further, the EC50 in assay [2] was above 10000 nM.
